In ChEMBL document CHEMBL4715798, “Structure-Based Optimization of Multifunctional Agonists for Opioid and Neuropeptide FF Receptors with Potent Nontolerance Forming Analgesic Activities” (J Med Chem, 2016):
Calls of active or inactive are those of the source. The rule behind the calls is not given here. Non-standard residues stand in square brackets, D forms with d. Residues, ends and D or L forms follow the SMILES beside them.

How the values were obtained:
[1] = molecular target: Kappa-type opioid receptor (Homo sapiens, UniProt P41145); experiment: Agonist activity at kappa opioid receptor (unknown origin) expressed in HEK293-A cells assessed as reduction in forskolin-induced cAMP accumulation incubated for 30 mins by competition PKA binding assay; assay type: functional, cell-based
How it was run: (§1)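 cAMP functional read-out in transfected cells. Log EC50 ± standard error was obtained by nonlinear regression of data from at least three independent experiments run in duplicate.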

[2] = molecular target: T1, Neuropeptide FF receptor 2 (Homo sapiens, UniProt Q9Y5X5); experiment: Agonist activity at NPFFR2 (unknown origin) expressed in HEK293-A cells assessed as reduction in forskolin-induced cAMP accumulation incubated for 30 mins by competition PKA binding assay relative to Tyr-D-Ala-Gly-Phe-Gln-Pro-Gln-Arg-Phe-NH2; assay type: functional, cell-based; details: filed as agonist; how it was run: as §1
[3] = molecular target: T2, Delta-type opioid receptor (Homo sapiens, UniProt P41143); experiment: Agonist activity at delta opioid receptor (unknown origin) expressed in HEK293-A cells assessed as reduction in forskolin-induced cAMP accumulation incubated for 30 mins by competition PKA binding assay; assay type: functional, cell-based; how it was run: as §1
Mus musculus [4] = experiment: Antinociceptive activity in mouse assessed as development of tolerance dosed repeated icv injections for 6 days by radiant heat tail-flick test; assay type: functional, organism-based; details: time 6.0 day
How it was run: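 Tail-flick test in mice. Peptide was given icv once daily for 6 days at a fixed dose. Antinociceptive responses to the same dose on day 1 and day 6 were compared to judge tolerance. Values are mean ± SEM.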

[5] = molecular target: T2, Delta-type opioid receptor; experiment: Agonist activity at delta opioid receptor (unknown origin) expressed in HEK293-A cells assessed as reduction in forskolin-induced cAMP accumulation incubated for 30 mins by competition PKA binding assay relative to Tyr-D-Ala-Gly-Phe-Gln-Pro-Gln-Arg-Phe-NH2; assay type: functional, cell-based; details: filed as agonist; how it was run: as §1
[6] = molecular target: T3, Neuropeptide FF receptor 1 (Homo sapiens, UniProt Q9GZQ6); experiment: Agonist activity at NPFFR1 (unknown origin) expressed in HEK293-A cells assessed as reduction in forskolin-induced cAMP accumulation incubated for 30 mins by competition PKA binding assay; assay type: functional, cell-based; how it was run: as §1
Mu-type opioid receptor [7] = molecular target: T4, Mu-type opioid receptor (Homo sapiens, UniProt P35372); experiment: Agonist activity at mu opioid receptor (unknown origin) expressed in HEK293-A cells assessed as reduction in forskolin-induced cAMP accumulation incubated for 30 mins by competition PKA binding assay relative to Tyr-D-Ala-Gly-Phe-Gln-Pro-Gln-Arg-Phe-NH2; assay type: functional, cell-based; details: filed as agonist; how it was run: as §1
[8] = molecular target: T3, Neuropeptide FF receptor 1; experiment: Agonist activity at NPFFR1 (unknown origin) expressed in HEK293-A cells assessed as reduction in forskolin-induced cAMP accumulation incubated for 30 mins by competition PKA binding assay relative to Tyr-D-Ala-Gly-Phe-Gln-Pro-Gln-Arg-Phe-NH2; assay type: functional, cell-based; details: filed as agonist; how it was run: as §1
Mu-type opioid receptor [9] = molecular target: T4, Mu-type opioid receptor; experiment: Agonist activity at mu opioid receptor (unknown origin) expressed in HEK293-A cells assessed as reduction in forskolin-induced cAMP accumulation incubated for 30 mins by competition PKA binding assay; assay type: functional, cell-based; details: read-out: EC50; how it was run: as §1
[10] = molecular target: T1, Neuropeptide FF receptor 2; experiment: Agonist activity at NPFFR2 (unknown origin) expressed in HEK293-A cells assessed as reduction in forskolin-induced cAMP accumulation incubated for 30 mins by competition PKA binding assay; assay type: functional, cell-based; how it was run: as §1
Mus musculus [11] = experiment: Antinociceptive activity in mouse dosed repeated icv injections for 6 days by radiant heat tail-flick test; assay type: functional; details: time 6 day
How it was run: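 Mice received the same icv dose once daily for 6 days in the radiant heat tail-flick test. Tolerance was judged by comparing the antinociceptive response on day 1 with day 6. Values are mean ± SEM.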

Mus musculus [12] = species on record: Mus musculus; experiment: Antinociceptive activity in mouse; assay type: functional
Mus musculus [13] = experiment: Antinociceptive activity in icv dosed mouse assessed as inhibition of phase II flinching behaviors by formalin-induced nociceptive behavioral test; assay type: functional
Mus musculus [14] = experiment: Antinociceptive activity in icv dosed mouse assessed as inhibition of phase I flinching behaviors by formalin-induced nociceptive behavioral test; assay type: functional

SMILES	EC50 [1]	Emax [2]	EC50 [3]	Activity (Mus musculus [4])	Emax [5]	EC50 ([6]; read-out: EC50)	Emax (Mu-type opioid receptor [7])	Emax [8]	EC50 (Mu-type opioid receptor [9])	EC50 ([10]; read-out: EC50)	ED50 (Mus musculus [11])	EC50 ([10]; read-out: pEC50 (converted))	EC50 ([6]; read-out: pEC50 (converted))	ED50 (Mus musculus [12])	ED50 (Mus musculus [13])	ED50 (Mus musculus [14])
CSCC[C@@H](NC(=O)[C@@H](N)Cc1ccc(O)cc1)C(=O)NCC(=O)N[C@@H](Cc1ccccc1)C(=O)N[C@@H](CCC(N)=O)C(=O)N1CCC[C@H]1C(=O)N[C@@H](CCC(N)=O)C(=O)N[C@@H](CCCNC(=N)N)C(=O)N[C@@H](Cc1ccccc1)C(N)=O	1260 nM	57.9%	114 nM	inactive	84.7%	661 nM	89.4%	73.5%	424 nM	41.3 nM	0.0314 nmol	–	–	–	–	–
N=C(N)NCCC[C@H](NC(=O)[C@H](CCC(N)=O)NC(=O)[C@@H]1CCCN1C(=O)[C@H](CCC(N)=O)NC(=O)[C@H](Cc1ccccc1)NC(=O)CNC(=O)[C@@H](CO)NC(=O)[C@@H](N)Cc1ccc(O)cc1)C(=O)N[C@@H](Cc1ccccc1)C(N)=O	1470 nM	63%	118 nM	inactive	84.9%	3200 nM	97.1%	82.3%	563 nM	254 nM	0.6062 nmol	245 nM	–	–	–	–
C[C@@H](NC(=O)[C@@H](N)Cc1ccc(O)cc1)C(=O)NCC(=O)N[C@@H](Cc1ccccc1)C(=O)NCC(=O)N1CCC[C@H]1C(=O)N[C@@H](CCC(N)=O)C(=O)N[C@@H](CCCNC(=N)N)C(=O)N[C@@H](Cc1ccccc1)C(N)=O (H-Y[dA]GFGPQRF-NH2)	1630 nM	56.2%	898 nM	Active	75.7%	881 nM	80.4%	66.8%	28.4 nM	185 nM	0.4172 nmol	–	–	–	–	–
CC(C)C[C@H](NC(=O)[C@H](Cc1ccccc1)NC(=O)CNC(=O)[C@@H](C)NC(=O)[C@@H](N)Cc1ccc(O)cc1)C(=O)N1CCC[C@H]1C(=O)N[C@@H](CCC(N)=O)C(=O)N[C@@H](CCCNC(=N)N)C(=O)N[C@@H](Cc1ccccc1)C(N)=O (H-Y[dA]GFLPQRF-NH2)	120 nM	57.3%	49.3 nM	Active	79.1%	54.4 nM	98.9%	68.4%	250 nM	259 nM	0.1865 nmol	–	53.7 nM	–	–	–
CSCC[C@H](NC(=O)[C@H](Cc1ccccc1)NC(=O)CNC(=O)[C@@H](C)NC(=O)[C@@H](N)Cc1ccc(O)cc1)C(=O)N1CCC[C@H]1C(=O)N[C@@H](CCC(N)=O)C(=O)N[C@@H](CCCNC(=N)N)C(=O)N[C@@H](Cc1ccccc1)C(N)=O (H-Y[dA]GFMPQRF-NH2)	240 nM	58.4%	38.8 nM	Active	81.2%	301 nM	89.2%	69.2%	127 nM	87 nM	0.2967 nmol	–	–	–	–	–
C[C@@H](NC(=O)[C@@H](N)Cc1ccc(O)cc1)C(=O)NCC(=O)N[C@@H](Cc1ccccc1)C(=O)N[C@@H](CCC(N)=O)C(=O)N1CCC[C@H]1C(=O)N[C@@H](CCC(N)=O)C(=O)N[C@@H](CCCNC(=N)N)C(=O)N[C@@H](Cc1ccccc1)C(N)=O (H-Y[dA]GFQPQRF-NH2)	564 nM	58.4%	587 nM	Active	82.2%	591 nM	92.4%	59.9%	308 nM	185 nM	0.533 nmol	–	–	0.39 nmol	1140 pmol	120 pmol
